Experimental findings from the array DNA melting data of Ke et al. (doi:10.1101/2024.01.08.574731) are described below.

Data set [1] can be described thus: folding enthalpy; higher = less favourable; fluorescence melt of hairpins on a sequencing array, two-state fit. The conditions noted are these: sodium 0.088 M. The essentials: (§1)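 On a sequenced MiSeq flow cell, library hairpins with annealed Cy3 and quencher oligos were imaged for Cy3 fluorescence in 2.5 °C steps up to 60 °C, in 50 mM Na-HEPES pH 8.0, 25 mM NaCl. Normalisation used pre-quench Cy3 and control constructs. Bootstrapped two-state fits gave melting temperature and folding enthalpy, combined by inverse variance across four replicates and with fitted temperatures raised by 9.35 °C to match UV melts.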

Data set [2] can be described thus: melting temperature; fluorescence melt of hairpins on a sequencing array, two-state fit, raised by 9.35 °C to match UV melts. The conditions noted are these: sodium 0.088 M. An outline of the steps:
as §1

For the sequence GATCCCCAACGGGATC ((((((....)))))), the folding enthalpy in data set [1] was -29.7 kcal/mol. Also, in data set [2], the Tm is 57.2 °C.
As to GATCCCCAAGGGGATC ((((((....)))))), the folding enthalpy in data set [1] is -37.4 kcal/mol. The Tm in data set [2] was 65 °C.
The corresponding values for GATCCCCACGGGGATC ((((((....)))))) are -36.2 kcal/mol and 66.4 °C.
On the same counts, the results for GATCCCCAGGGGATC ((((((...)))))) are -33.1 kcal/mol and 61.9 °C.
On the same counts, the results for GATCCCCATAGGGATC ((((((....)))))) are -41.1 kcal/mol and 62.8 °C.
As for GATCCCCCCCGGGATC ((((((....)))))), in data set [1], the folding enthalpy was -38.5 kcal/mol. In addition, in data set [2], the Tm was 57.2 °C.
Take GATCCCCCGAGGGATC ((((((....)))))): the folding enthalpy in data set [1] was -34.6 kcal/mol. In data set [2], the Tm stood at 62.1 °C.
On the same counts, the results for GATCCCCCGCGGGATC ((((((....)))))) are -34.2 kcal/mol and 57.2 °C.
On the same counts, the results for GATCCCCCGGGGATC ((((((...)))))) are -31.5 kcal/mol and 64.8 °C.
On the same counts, the results for GATCCCCCGTGGGATC ((((((....)))))) are -36.7 kcal/mol and 60.5 °C.
As for GATCCCCCTGGGATC ((((((...)))))), the folding enthalpy in data set [1] is -38.4 kcal/mol. In addition, the Tm in data set [2] was found to be 62.1 °C.
On the same counts, the results for GATCCCCGAAAGGGAATC (((.(((....))).))) are -21.8 kcal/mol and 44.9 °C.
The corresponding values for GATCCCCGAAAGGGATC (((.(((....)))))) are -29.8 kcal/mol and 56.2 °C.
For the sequence GATCCCCGAAAGGGTATC (((.(((....))).))), the folding enthalpy in data set [1] was -21.1 kcal/mol. The Tm in data set [2] is 42.2 °C.
Regarding GATCCCCGCCGGGATC ((((((....)))))), the folding enthalpy in data set [1] is -40.3 kcal/mol. Also, the Tm in data set [2] is 57.7 °C.
On to GATCCCCGCTGGGATC ((((((....)))))), for which, in data set [1], the folding enthalpy is -32.9 kcal/mol. Also, the Tm in data set [2] worked out at 61.8 °C.
On the same counts, the results for GATCCCCGGAGGGATC ((((((....)))))) are -19.2 kcal/mol and 59.5 °C.
GATCCCCTAGGGGATC ((((((....)))))): the folding enthalpy in data set [1] was -44.1 kcal/mol. The Tm in data set [2] stood at 66.6 °C.
On the same counts, the results for GATCCCCTGGGGGATC ((((((....)))))) are -36.4 kcal/mol and 66.6 °C.
On the same counts, the results for GATCCCGAAAGGGTATC ((((((....))).))) are -15.8 kcal/mol and 45.5 °C.
On the same counts, the results for GATCCCGCATGGGATC ((((((....)))))) are -32.9 kcal/mol and 68 °C.
For GATCCCGCGTGGGATC ((((((....)))))), the folding enthalpy in data set [1] is -38.4 kcal/mol. In addition, in data set [2], the Tm came out at 59.9 °C.
Regarding GATCCCGCTGGGGATC ((((((....)))))), the folding enthalpy in data set [1] was -36.9 kcal/mol. Moreover, the Tm in data set [2] stood at 60.8 °C.
On the same counts, the results for GATCCCGGGTGGGATC ((((((....)))))) are -36 kcal/mol and 60.3 °C.
The corresponding values for GATCCCGGTCGGGATC ((((((....)))))) are -35.5 kcal/mol and 66.1 °C.
In the case of GATCCCGGTTGGGATC ((((((....)))))), the folding enthalpy in data set [1] is -32.4 kcal/mol. Further, in data set [2], the Tm is 65.2 °C.
On the same counts, the results for GATCCCGTCGGGGATC ((((((....)))))) are -35.1 kcal/mol and 64.1 °C.
On the same counts, the results for GATCCCTAAAGGGATC ((((((....)))))) are -36.5 kcal/mol and 60.6 °C.
Turning to GATCCCTAACGGGATC ((((((....)))))), in data set [1], the folding enthalpy is -39.7 kcal/mol. The Tm in data set [2] amounted to 57.6 °C.
The corresponding values for GATCCCTACGGGATC ((((((...)))))) are -32.5 kcal/mol and 67.9 °C.
With GATCCCTATGGGGATC ((((((....)))))), the folding enthalpy in data set [1] was -31.3 kcal/mol. Also, in data set [2], the Tm worked out at 65.5 °C.
The corresponding values for GATCCCTCCCGGGATC ((((((....)))))) are -40.5 kcal/mol and 61.4 °C.
As for GATCCCTCGCGGGATC ((((((....)))))), in data set [1], the folding enthalpy was -39.1 kcal/mol. In addition, the Tm in data set [2] was 59.6 °C.
The corresponding values for GATCCCTCTTGGGATC ((((((....)))))) are -36.8 kcal/mol and 63.7 °C.
The corresponding values for GATCCCTGTCGGGATC ((((((....)))))) are -35 kcal/mol and 60 °C.
The corresponding values for GATCCCTGTGGGATC ((((((...)))))) are -35 kcal/mol and 66.7 °C.
For GATCCCTTACGGGATC ((((((....)))))), the folding enthalpy in data set [1] is -38.9 kcal/mol. For the same sequence, the Tm in data set [2] was found to be 61.5 °C.
The corresponding values for GATCCCTTAGGGATC ((((((...)))))) are -38.3 kcal/mol and 66.1 °C.
